Activity calls are given as the source filed them. No cut-off for these calls is given here.
How the values were obtained:
[1] = biological target: T1, Cannabinoid receptor 1 (Homo sapiens, UniProt P21554); assay: Displacement of [3H]CP55940 from human CB1 receptor expressed in human HEK293 cells; assay type: cell-based
[2] = biological target: Cannabinoid receptor 2 (Homo sapiens, UniProt P34972); assay: Displacement of [3H]CP55940 from human CB2 receptor expressed in human HEK293 cells; assay type: cell-based
Chain of Cannabinoid receptor 2 (P34972 whole entry): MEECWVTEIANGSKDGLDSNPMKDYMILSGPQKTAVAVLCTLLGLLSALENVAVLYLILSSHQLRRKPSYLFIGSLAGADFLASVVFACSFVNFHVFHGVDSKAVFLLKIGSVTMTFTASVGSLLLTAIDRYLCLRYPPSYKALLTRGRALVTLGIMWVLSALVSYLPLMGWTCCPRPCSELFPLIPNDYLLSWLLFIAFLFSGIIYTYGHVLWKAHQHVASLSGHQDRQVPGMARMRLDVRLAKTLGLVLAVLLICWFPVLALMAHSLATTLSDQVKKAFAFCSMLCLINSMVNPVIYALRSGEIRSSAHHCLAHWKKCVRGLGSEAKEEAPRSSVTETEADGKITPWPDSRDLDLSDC
Method in brief: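 Membranes from HEK-293 cells stably expressing human CB1 or CB2. Compounds displacing >50% at 10 μM got curves at 1–1000 nM. Ki from IC50 via Cheng–Prusoff. Three experiments in duplicate. SI = Ki CB2/Ki CB1.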

[3] = species: Homo sapiens; assay: Selectivity index, ratio of Ki for human CB2 receptor to Ki for human CB1 receptor
Method in brief: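 Membranes from HEK-293 cells stably expressing human CB1 or CB2. […] Preliminary screen at 5, 10, 25 μM. Compounds displacing >50% at 10 μM got curves at 1–1000 nM. Ki from IC50 via Cheng–Prusoff. Three experiments in duplicate. SI = Ki CB2/Ki CB1.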

[4] = biological target: Cannabinoid receptor 1 (Mus musculus, UniProt P47746); assay: Agonist activity at MF1 mouse brain CB1 receptor assessed as induction of [35S]GTPgammaS binding after 60 mins by liquid scintillation counting; assay type: functional, tissue-based
Chain of Cannabinoid receptor 1 (Mus musculus, UniProt P47746) (P47746 whole entry): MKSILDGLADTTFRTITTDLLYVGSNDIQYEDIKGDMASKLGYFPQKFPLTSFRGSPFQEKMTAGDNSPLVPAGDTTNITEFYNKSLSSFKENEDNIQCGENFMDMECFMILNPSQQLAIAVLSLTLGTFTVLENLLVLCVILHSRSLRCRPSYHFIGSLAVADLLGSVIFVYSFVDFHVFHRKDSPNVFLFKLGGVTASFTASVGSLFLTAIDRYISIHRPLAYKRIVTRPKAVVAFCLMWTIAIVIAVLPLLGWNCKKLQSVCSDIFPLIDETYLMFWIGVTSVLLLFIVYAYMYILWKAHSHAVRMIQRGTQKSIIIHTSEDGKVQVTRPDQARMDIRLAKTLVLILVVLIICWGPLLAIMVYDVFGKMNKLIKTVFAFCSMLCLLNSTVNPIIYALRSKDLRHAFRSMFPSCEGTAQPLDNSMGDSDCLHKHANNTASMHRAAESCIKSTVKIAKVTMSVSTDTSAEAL
Method in brief: (§1)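 [35S]GTPγS binding in buffer of 50 mM Tris-HCl, 50 mM Tris-base, 5 mM MgCl2, 1 mM EDTA, 100 mM NaCl, 1 mM DTT, 0.1% BSA with 0.1 nM [35S]GTPγS and 30 μM GDP. Mouse whole brain membranes (5 μg/well) were preincubated 30 min at 30 °C with adenosine deaminase. CHO-hCB1 membranes were used at 50 μg/well. Test range 1 nM–10 μM. Incubation 60 min at 30 °C, filtration, scintillation counting. Nonspecific binding taken with 30 μM GTPγS. Net stimulation = agonist minus basal. EC50/Emax by sigmoid nonlinear regression.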

[5] = biological target: Cannabinoid receptor 1 (Mus musculus) (UniProt P47746); assay: Agonist activity at MF1 mouse brain CB1 receptor assessed as induction of [35S]GTPgammaS binding after 60 mins by liquid scintillation counting relative to cannabinoid receptor agonist CP55940; assay type: functional, tissue-based; method in brief: as §1
Chain of Cannabinoid receptor 1 (Mus musculus) (P47746 whole entry): as above

[6] = biological target: Cannabinoid receptor 1 (Mus musculus) (UniProt P47746); assay: Antagonist activity at MF1 mouse brain CB1 receptor assessed as inhibition of CP55940-induced [35S]GTPgammaS binding at 1 uM after 60 mins by liquid scintillation counting; assay type: functional
Method in brief: (§2)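 Same [35S]GTPγS assay on mouse whole brain membranes (5 μg/well, adenosine deaminase-preincubated). 0.1 nM [35S]GTPγS, 30 μM GDP. Single concentration of test compound, 1 μM or 100 nM, against a log concentration-response curve of CP-55940. Incubation 60 min at 30 °C. Read by filtration and liquid scintillation counting.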

[7] = biological target: T1, Cannabinoid receptor 1; assay: Agonist activity at human CB1 receptor expressed in CHO cells assessed as induction of [35S]GTPgammaS binding after 60 mins by liquid scintillation counting; assay type: functional, cell-based; method in brief: as §1
[8] = biological target: T1, Cannabinoid receptor 1; assay: Antagonist activity at human CB1 receptor expressed in CHO cells assessed as inhibition of CP55940-induced [35S]GTPgammaS binding after 60 mins by liquid scintillation counting; assay type: functional, cell-based
[9] = biological target: Cannabinoid receptor 1 (Mus musculus) (UniProt P47746); assay: Antagonist activity at MF1 mouse brain CB1 receptor assessed as inhibition of CP55940-induced [35S]GTPgammaS binding at 100 nM after 60 mins by liquid scintillation counting; assay type: functional; method in brief: as §2
[10] = Chemical stability of the compound in biological buffer at 2.1 mM at 30 degC after 90 mins by LC-MS/MS analysis; assay type: physicochemical; conditions: 1.5 h, 2100 µM
Method in brief: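 DMSO solution (2.1 mM stock) diluted in GTPγS binding buffer and incubated 90 min at 30 °C. Samples taken at 60 and 90 min and analysed by LC–ESI triple-quadrupole MS (positive mode, C18, acetonitrile/0.1% formic acid gradient) for hydrolysis products.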

[11] = test system: Plasma; assay: Metabolic stability of the compound in human plasma assessed as plasma esterase-mediated compound hydrolysis at 200 uM from 15 to 120 mins by reverse-phase LC-MS analysis; assay type: ADME, cell-free
Method in brief: (§3)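 Citrated human plasma, or water as control, spiked to final 1 × 10⁻⁴ or 2 × 10⁻⁴ M. Incubated at 37 °C for 0, 15, 30, 60, 120 min, stopped with acetonitrile, centrifuged. Supernatant run by reverse-phase LC (C8, methanol/water 92/8) with UV 254 nm and positive-ion MS. Triplicates. AUC(0–120 min) compared by Student's t test.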

[12] = test system: CYP3A4; assay: Metabolic stability assessed as compound remaining at 1 uM after 1 hr by LC-MS analysis in presence of human CYP3A4 and NADPH; assay type: ADME; conditions: human CYP3A4 enzyme, read-out: Stability
Method in brief: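 Recombinant human CYP3A4 at 20 pmol/mL (0.1–0.2 mg/mL protein). Substrate final 1 μM, 0.25% organic solvent. Run with NADPH regenerating system or phosphate buffer instead. Incubated 1 h at 37 °C, stopped with acetonitrile. Percent remaining by MS.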

[13] = test system: Plasma; assay: Metabolic stability of the compound in human plasma assessed as plasma esterase-mediated compound hydrolysis at 100 uM from 15 to 120 mins by reverse-phase LC-MS analysis; assay type: ADME, cell-free; method in brief: as §3

T1 sequence (P21554 whole entry): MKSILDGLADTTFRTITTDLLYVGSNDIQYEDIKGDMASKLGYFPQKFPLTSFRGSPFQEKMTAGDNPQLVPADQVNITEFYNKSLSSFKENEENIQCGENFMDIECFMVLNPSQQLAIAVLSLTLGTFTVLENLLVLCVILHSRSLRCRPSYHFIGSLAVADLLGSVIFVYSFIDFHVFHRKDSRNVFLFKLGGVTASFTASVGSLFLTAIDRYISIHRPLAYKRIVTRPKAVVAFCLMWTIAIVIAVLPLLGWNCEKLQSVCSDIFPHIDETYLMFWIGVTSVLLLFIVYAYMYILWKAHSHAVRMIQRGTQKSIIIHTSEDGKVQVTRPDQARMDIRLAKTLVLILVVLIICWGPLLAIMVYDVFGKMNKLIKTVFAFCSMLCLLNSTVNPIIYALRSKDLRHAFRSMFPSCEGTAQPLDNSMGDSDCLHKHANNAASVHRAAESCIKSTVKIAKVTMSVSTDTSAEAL

| Structure (SMILES) | Ki [1] | Ki [2] | other results |
| --- | --- | --- | --- |
| CCCCCc1cc(O)cc(OCCCCCCCCCCOC(CO)CO)c1 | > 10000 nM | > 10000 nM | – |
| CCCCCCc1ccc(O)cc1OCCCCCCCCCCC(=O)OC(CO)CO | 60 nM | 1800 nM | Ratio Ki [3]: 32; EC50 [4]: 78.4 nM; Emax [5]: 11.4%; Activity [6]: inactive; Activity [7]: inactive; Activity [8]: inactive |
| CCCCCc1cc(O)cc(OCCCCCCCCCCC(=O)OCC(O)CO)c1 (stereo not given) | > 10000 nM | 7910 nM | – |
| CCCCCc1cc(O)cc(OCCCCCCOC(CO)CO)c1 | 430 nM | 910 nM | – |
| CCCCCCc1ccc(O)cc1OCCCCCCCCCCC(=O)OCC(O)CO (stereo not given) | > 10000 nM | 4820 nM | – |
| CCCCCCC(C)(C)c1cc(O)cc(OCCCCCCCCOC(CO)CO)c1 | 270 nM | 110 nM | – |
| CCCCCCc1ccc(OCCCCCCCCCCOC(CO)CO)cc1O | > 10000 nM | 2390 nM | – |
| CCCCCCc1ccc(OCCCCCCOC(CO)CO)cc1O | > 10000 nM | 1130 nM | – |
| CCCCCCc1ccc(OCCCCCCCCCCC(=O)OC(CO)CO)cc1O | > 10000 nM | 7870 nM | – |
| CCCCCCC(C)(C)c1cc(O)cc(OCCCCCCCCCCC(=O)OC(CO)CO)c1 | 10 nM | 790 nM | Ratio Ki [3]: 88; EC50 [4]: 6.3 nM; Emax [5]: 14.7%; Activity [9]: inactive; Activity [7]: inactive; Activity [8]: inactive; Stability [10]: Stable; Stability [11]: Stable; remaining at 1 h, 1 µM [12]: 24%; Stability [13]: Stable |
| CCCCCc1cc(O)cc(OCCCCCCCC(=O)OC(CO)CO)c1 | 5600 nM | 7870 nM | – |
| CCCCCCC(C)(C)c1cc(O)cc(OCCCCCCOC(CO)CO)c1 | – | 190 nM | – |
| CCCCCc1cc(O)cc(OCCCCCCCCCCCCOC(CO)CO)c1 | 3780 nM | > 10000 nM | – |
| CCCCCCC(C)(C)c1cc(O)cc(OCCCCCCCCCCCCOC(CO)CO)c1 | 1040 nM | 1670 nM | – |
| CCCCCCc1ccc(OCCCCCCCC(=O)OC(CO)CO)cc1O | > 10000 nM | 7870 nM | – |
| CCCCCc1cc(O)cc(OCCCCCCCCCCC(=O)OC(CO)CO)c1 | 5600 nM | 870 nM | – |
| CCCCCCC(C)(C)c1cc(O)cc(OCCCCCCCCCCOC(CO)CO)c1 | 2940 nM | 380 nM | – |
| CCCCCCC(C)(C)c1cc(O)cc(OCCCCCCCCCCC(=O)OCC(O)CO)c1 (stereo not given) | > 10000 nM | 310 nM | – |
| CCCCCCC(C)(C)c1cc(O)cc(OCCCCCCCCCCCC(=O)OC(CO)CO)c1 | 2710 nM | 800 nM | – |
| CCCCC/C=C\C/C=C\C/C=C\C/C=C\CCCCOC(CO)CO | 20 nM | > 3000 nM | – |
| CCCCCc1cc(O)cc(OCCCCCCCCOC(CO)CO)c1 | 1860 nM | 1160 nM | – |
| CCCCCCc1ccc(O)cc1OCCCCCCCC(=O)OC(CO)CO | 800 nM | 1800 nM | – |
| CCCCCCC(C)(C)c1cc(O)cc(OCCCCCCCC(=O)OC(CO)CO)c1 | 1120 nM | 790 nM | – |
| CCCCCCC(C)(C)c1ccc([C@@H]2C[C@H](O)CC[C@H]2CCCO)c(O)c1 [CP-55940] | – | – | EC50 [4]: 42 nM; Emax [5]: 104% |
| CCCCCCc1ccc(OCCCCCCCCCCC(=O)OCC(O)CO)cc1O (stereo not given) | > 10000 nM | 10400 nM | – |
